Measurements of several laboratories.
Lines come from different studies, so protocols differ.
Target: Serine/threonine-protein kinase MARK1 (MARK1, Homo sapiens, UniProt Q9P0L2)

| SMILES | read-out | action | method | concentration | measurement | value |
| --- | --- | --- | --- | --- | --- | --- |
| O=S(=O)(NC1CCC(c2cc(F)ccc2F)(S(=O)(=O)c2ccc(Cl)cc2)CC1)C(F)(F)F (centres unmarked) | cell-free assay | – | competition with immobilised ligand | 1 µM | remaining binding | 100% |
| CCN(CC)CCNC(=O)c1c(C)[nH]c(/C=C2\C(=O)Nc3ccc(F)cc32)c1C | enzyme activity | inhibitor | – | 10 µM | inhibition | 92% |
| Cc1nn(CC(F)(F)F)cc1Nc1ncc(C2CC2)c(NCCc2c[nH]cn2)n1 | enzyme activity | inhibitor | radiometric | 1 µM | remaining activity | 71% |
| CS(=O)(=O)NCC[C@H](NC(=O)c1cncc2c1cnn2-c1ccc(F)cc1)c1ccnc(S(C)(=O)=O)c1 | cell-free assay | – | competition with immobilised ligand | 1 µM | remaining binding | 92% |
| CN1CCc2cc(Nc3ncc(C4CC4)c(NCCCNC(=O)C4CCC4)n3)ccc2C1 | enzyme activity | inhibitor | radiometric | 1 µM | remaining activity | -1% |
| C[C@H](c1ccnc(Nc2nc3ccc(-c4cc(N(C)C)ncn4)cc3[nH]2)c1)N1CCN(C(=O)CC(F)(F)F)CC1 | cell-free assay | – | competition with immobilised ligand | 0.1 µM | remaining binding | 100% |
| O=C(Nc1cccc(Nc2ncc(Br)c(NCCc3cnc[nH]3)n2)c1)N1CCCC1 | enzyme activity | inhibitor | radiometric | 1 µM | remaining activity | -4% |
| FC(F)c1nc2ccccc2n1-c1nc(N2CCOCC2)nc(N2CCOCC2)n1 | enzyme activity | inhibitor | – | 10 µM | remaining activity | 106% |
| C=CC(=O)Nc1cc(Nc2nccc(Nc3cc(Cl)c(F)cc3C(C)(C)O)n2)c(OC)cc1N1CC[C@@H](N(C)C)C1 | enzyme activity | inhibitor | – | 1 µM | inhibition | 4% |
| COc1cc2ncnc(Nc3ccc(Oc4ccccc4)cc3C)c2cc1OC | enzyme activity | inhibitor | – | 1 µM | inhibition | 8% |
| Cc1ccc(NC(=O)c2ccc(C)c(C(F)(F)F)c2)cc1C#Cc1nn(C2CCC(O)CC2)c2ncnc(N)c12 (centres unmarked) | cell-free assay | – | – | 10 µM | remaining signal | 94% |
| Cc1sc(C(=O)NC2COC2)cc1-n1cc(NC(=O)Nc2c(F)cccc2Cl)cn1 | enzyme activity | inhibitor | – | 10 µM | remaining activity | 95.3% |
| O=C1NC(=O)c2cc(Nc3ccc(F)cc3)c(Nc3ccc(F)cc3)cc21 | cell-free assay | – | – | 0.5 µM | remaining signal | 98.9% |
| C[C@@]1(Cc2ccc(C#N)cc2)C(=O)N(c2cc(Cl)cc(Cl)c2)c2ncc(C(=O)NC3(c4nc(C5CCC5)no4)CC3)n21 | cell-free assay | – | competition with immobilised ligand | 1 µM | remaining binding | 100% |
| O=C(NCCCNc1ccnc(Nc2cccc(NC(=O)N3CCCC3)c2)n1)C1CCC1 | enzyme activity | inhibitor | radiometric | 1 µM | remaining activity | 72% |
| C[C@@H](c1cccc(C#N)c1)n1cc(Cl)cc(C(N)=O)c1=N | cell-free assay | – | competition with immobilised ligand | 1 µM | remaining binding | 100% |

| SMILES | read-out | action | method | concentration | measurement | value |
| --- | --- | --- | --- | --- | --- | --- |
| CSc1nc(C)c(-c2ccnc(Nc3ccc(N4CCOCC4)cc3)c2)[nH]1 | enzyme activity | inhibitor | – | 10 µM | inhibition | 20.1% |
| Cc1nn(CC(F)(F)F)cc1Nc1ncc(Br)c(NCc2ccc(S(N)(=O)=O)cc2)n1 | enzyme activity | inhibitor | radiometric | 1 µM | remaining activity | 90% |
| Cc1ccc(Nc2nccc(N(C)c3ccc4c(C)n(C)nc4c3)n2)cc1S(N)(=O)=O | enzyme activity | inhibitor | – | 0.3 µM | inhibition | 19% |
| CS(=O)(=O)N1CCCC(NC(=O)[C@H](CCC2CCCCC2)NC(=O)c2ccc(CNc3ncnc4c3nnn4-c3ccccc3)cc2)C1 (some centres unmarked) | cell-free assay | – | competition with immobilised ligand | 0.1 µM | remaining binding | 74% |
| FC(F)(F)Oc1cccc(-c2cnc3ccc(-c4ccncc4)nn23)c1 | enzyme activity | inhibitor | radiometric | 1 µM | activity vs control | 92% |
| CCCCN(CCCC)C(=O)CN1C[C@@H](c2cc(OC)c3c(c2)OCO3)[C@H](C(=O)O)[C@H]1CC(C)(C)CCC | cell-free assay | – | competition with immobilised ligand | 1 µM | remaining binding | 88.7% |
| CN(C)c1nccc(-c2cnn3ncccc23)n1 | binding | – | – | 1 µM | remaining binding | 96% |
| CCC(=O)N[C@H]1CC[C@@H](C(=O)N(C)c2ccc(-c3nc4ccccc4o3)cc2)C1 | cell-free assay | – | competition with immobilised ligand | 1 µM | remaining binding | 100% |
| C[S+]([O-])c1ccc(-c2nc(-c3ccncc3)c(-c3ccc(F)cc3)[nH]2)cc1 (centres unmarked) | cell-free assay | – | – | 0.5 µM | remaining signal | 105% |
| COc1cc(Nc2cnc(C#N)c(O[C@H](C)CN(C)C)n2)ncc1-c1cnn(C)c1 | enzyme activity | inhibitor | radiometric | 1 µM | remaining activity | 95% |
| O=C(NCCCNc1nc(Nc2cccc(CN3CCOCC3)c2)ncc1C1CC1)C1CCC1 | enzyme activity | inhibitor | radiometric | 1 µM | remaining activity | -5% |
| CS(=O)(=O)CCNCc1ccc(-c2ccc3ncnc(Nc4ccc(OCc5cccc(F)c5)c(Cl)c4)c3c2)o1 | cell-free assay | – | – | 0.5 µM | remaining signal | 149% |
| Cc1nn(CC(F)(F)F)cc1Nc1nccc(NCc2ccc(S(N)(=O)=O)cc2)n1 | enzyme activity | inhibitor | radiometric | 1 µM | remaining activity | 107% |
| CNC(=O)c1cc(Oc2ccc(NC(=O)Nc3ccc(Cl)c(C(F)(F)F)c3)cc2)ccn1 | enzyme activity | inhibitor | – | 10 µM | inhibition | 8% |
| Brc1cnc(Nc2cccc(CN3CCOCC3)c2)nc1NCCc1c[nH]cn1 | enzyme activity | inhibitor | radiometric | 1 µM | remaining activity | -3% |
| COc1cc2ncnc(Nc3ccc(F)c(Cl)c3)c2cc1OCCCN1CCOCC1 | cell-free assay | – | – | 0.5 µM | remaining signal | 116% |
